Data from ChEMBL document CHEMBL4689842, “EUbOPEN Chemogenomics Library wave 1” (2021).

System: Fibroblast
Experiment: Multiplex assay against human fibroblast
Assay type: toxicity, cell-based
Method in brief: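 Phenotypes for tubulin, mitochondrial mass and membrane permeability are expressed as per cents of healthy-nucleus cells. Cells were stained live at seeding with Hoechst33342, BioTracker Green Microtubule Cytoskeleton Dye, MitoTracker Red and Annexin V Alexa Fluor 680, then imaged after compound addition on a CQ1 microscope at 37°C and 5% CO2. Machine-learning gating in CellPathfinder separated Hoechst high-intensity objects from normal cells, divided normal cells by nuclear state (healthy, pyknosed, fragmented) and divided pyknosed cells into mitotic or apoptotic.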

[1] = 12 h, 1 µM, compound concentration 1 uM, replicate 1
[2] = 12 h, 1 µM, compound concentration 1 uM, replicate 2
[3] = 12 h, 10 µM, compound concentration 10 uM, replicate 1
[4] = 12 h, 10 µM, compound concentration 10 uM, replicate 2
[5] = 24 h, 1 µM, compound concentration 1 uM, replicate 1
[6] = 24 h, 1 µM, compound concentration 1 uM, replicate 2
[7] = 24 h, 10 µM, compound concentration 10 uM, replicate 1
[8] = 24 h, 10 µM, compound concentration 10 uM, replicate 2
[9] = 48 h, 1 µM, compound concentration 1 uM, replicate 1
[10] = 48 h, 1 µM, compound concentration 1 uM, replicate 2
[11] = 48 h, 10 µM, compound concentration 10 uM, replicate 1
[12] = 48 h, 10 µM, compound concentration 10 uM, replicate 2

Cn1cc(-c2[nH]c3cc(NC(=O)[C@H](N)C4CCCCC4)cc4c3c2C=NNC4=O)cn1
Population Apoptotic (%) [1]: 76%
Population Fragmented Nuclei (%) [1]: 27%
Population Healthy Nuclei (%) [1]: 42%
Population Hoechst High Intensity Objects (%) [1]: 8%
Population Membrane Permeable-Phenotype (%) [1]: 18%
Population Mitochondria Different-Phenotype (%) [1]: 13%
Population Mitotic Cells (%) [1]: 23%
Population Normal (%) [1]: 91%
Population Pyknosed Nuclei (%) [1]: 30%
Population Tubulin-Different-Phenotype (%) [1]: 28%
Total Cell Count [1]: 138
Population Apoptotic (%) [2]: 33%
Population Fragmented Nuclei (%) [2]: 13%
Population Healthy Nuclei (%) [2]: 72%
Population Hoechst High Intensity Objects (%) [2]: 3%
Population Membrane Permeable-Phenotype (%) [2]: 4%
Population Mitochondria Different-Phenotype (%) [2]: 7%
Population Mitotic Cells (%) [2]: 66%
Population Normal (%) [2]: 96%
Population Pyknosed Nuclei (%) [2]: 13%
Population Tubulin-Different-Phenotype (%) [2]: 12%
Total Cell Count [2]: 51
Population Apoptotic (%) [3]: 69%
Population Fragmented Nuclei (%) [3]: 48%
Population Healthy Nuclei (%) [3]: 38%
Population Hoechst High Intensity Objects (%) [3]: 20%
Population Membrane Permeable-Phenotype (%) [3]: 20%
Population Mitochondria Different-Phenotype (%) [3]: 4%
Population Mitotic Cells (%) [3]: 30%
Population Normal (%) [3]: 79%
Population Pyknosed Nuclei (%) [3]: 13%
Population Tubulin-Different-Phenotype (%) [3]: 43%
Total Cell Count [3]: 244
Population Fragmented Nuclei (%) [4]: 37%
Population Healthy Nuclei (%) [4]: 42%
Population Hoechst High Intensity Objects (%) [4]: 9%
Population Membrane Permeable-Phenotype (%) [4]: 21%
Population Mitochondria Different-Phenotype (%) [4]: 53%
Population Normal (%) [4]: 90%
Population Pyknosed Nuclei (%) [4]: 19%
Population Tubulin-Different-Phenotype (%) [4]: 57%
Total Cell Count [4]: 91
Population Apoptotic (%) [5]: 58%
Population Fragmented Nuclei (%) [5]: 27%
Population Healthy Nuclei (%) [5]: 44%
Population Hoechst High Intensity Objects (%) [5]: 12%
Population Membrane Permeable-Phenotype (%) [5]: 20%
Population Mitochondria Different-Phenotype (%) [5]: 3%
Population Mitotic Cells (%) [5]: 41%
Population Normal (%) [5]: 87%
Population Pyknosed Nuclei (%) [5]: 28%
Population Tubulin-Different-Phenotype (%) [5]: 26%
Total Cell Count [5]: 137
Population Apoptotic (%) [6]: 43%
Population Fragmented Nuclei (%) [6]: 13%
Population Healthy Nuclei (%) [6]: 70%
Population Hoechst High Intensity Objects (%) [6]: 3%
Population Membrane Permeable-Phenotype (%) [6]: 9%
Population Mitochondria Different-Phenotype (%) [6]: 6%
Population Mitotic Cells (%) [6]: 56%
Population Normal (%) [6]: 96%
Population Pyknosed Nuclei (%) [6]: 15%
Population Tubulin-Different-Phenotype (%) [6]: 15%
Total Cell Count [6]: 52
Population Apoptotic (%) [7]: 62%
Population Fragmented Nuclei (%) [7]: 54%
Population Healthy Nuclei (%) [7]: 37%
Population Hoechst High Intensity Objects (%) [7]: 23%
Population Membrane Permeable-Phenotype (%) [7]: 20%
Population Mitochondria Different-Phenotype (%) [7]: 1%
Population Mitotic Cells (%) [7]: 37%
Population Normal (%) [7]: 76%
Population Pyknosed Nuclei (%) [7]: 8%
Population Tubulin-Different-Phenotype (%) [7]: 52%
Total Cell Count [7]: 256
Population Apoptotic (%) [8]: 86%
Population Fragmented Nuclei (%) [8]: 34%
Population Healthy Nuclei (%) [8]: 29%
Population Hoechst High Intensity Objects (%) [8]: 16%
Population Membrane Permeable-Phenotype (%) [8]: 44%
Population Mitochondria Different-Phenotype (%) [8]: 61%
Population Mitotic Cells (%) [8]: 13%
Population Normal (%) [8]: 83%
Population Pyknosed Nuclei (%) [8]: 36%
Population Tubulin-Different-Phenotype (%) [8]: 55%
Total Cell Count [8]: 106
Population Apoptotic (%) [9]: 43%
Population Fragmented Nuclei (%) [9]: 30%
Population Healthy Nuclei (%) [9]: 49%
Population Hoechst High Intensity Objects (%) [9]: 14%
Population Membrane Permeable-Phenotype (%) [9]: 26%
Population Mitochondria Different-Phenotype (%) [9]: 3%
Population Mitotic Cells (%) [9]: 56%
Population Normal (%) [9]: 85%
Population Pyknosed Nuclei (%) [9]: 20%
Population Tubulin-Different-Phenotype (%) [9]: 26%
Total Cell Count [9]: 134
Population Apoptotic (%) [10]: 0%
Population Fragmented Nuclei (%) [10]: 47%
Population Healthy Nuclei (%) [10]: 50%
Population Hoechst High Intensity Objects (%) [10]: 15%
Population Membrane Permeable-Phenotype (%) [10]: 20%
Population Mitochondria Different-Phenotype (%) [10]: 2%
Population Mitotic Cells (%) [10]: 100%
Population Normal (%) [10]: 84%
Population Pyknosed Nuclei (%) [10]: 2%
Population Tubulin-Different-Phenotype (%) [10]: 38%
Total Cell Count [10]: 103
Population Apoptotic (%) [11]: 77%
Population Fragmented Nuclei (%) [11]: 52%
Population Healthy Nuclei (%) [11]: 41%
Population Hoechst High Intensity Objects (%) [11]: 39%
Population Membrane Permeable-Phenotype (%) [11]: 14%
Population Mitochondria Different-Phenotype (%) [11]: 3%
Population Mitotic Cells (%) [11]: 22%
Population Normal (%) [11]: 60%
Population Pyknosed Nuclei (%) [11]: 5%
Population Tubulin-Different-Phenotype (%) [11]: 36%
Total Cell Count [11]: 251
Population Apoptotic (%) [12]: 50%
Population Fragmented Nuclei (%) [12]: 62%
Population Healthy Nuclei (%) [12]: 35%
Population Hoechst High Intensity Objects (%) [12]: 32%
Population Membrane Permeable-Phenotype (%) [12]: 11%
Population Mitochondria Different-Phenotype (%) [12]: 2%
Population Mitotic Cells (%) [12]: 50%
Population Normal (%) [12]: 67%
Population Pyknosed Nuclei (%) [12]: 1%
Population Tubulin-Different-Phenotype (%) [12]: 53%
Total Cell Count [12]: 186
